Converted amounts (≈) assume the structure as drawn.
Tests used:
[1] = system: PrP^Sc levels in ScN2a-cl3 cells; assay: cells; type: cell-based, mouse
[2] = Single-dose oral PK at 40 mg/kg; type: in vivo, FVB mice; conditions: single 40 mg/kg oral dose, ranking among 27 2-AMTs and Compd B
rat liver microsomes = assay: Hepatic microsomal stability, rat; type: in vitro ADME; conditions: 1 μM
Method in brief: (§1)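 Liver microsomes from mouse, rat or human (~0.5 mg/mL final) were incubated at 37°C with test compound at 1 μM final (0.6% ACN, 0.01% DMSO) in PBS pH 7.4 ± 0.05% PS80, with 1 mM NADPH or PBS.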

[3] = Solubility at pH 2, pH 7.4 and in FaSSIF; type: physicochemical; conditions: for Solubility pH 7.4: pH 7.4 (phosphate) buffer
human liver microsomes = assay: Hepatic microsomal stability, human; type: in vitro ADME; conditions: 1 μM
Method in brief: as §1

mouse liver microsomes = assay: Hepatic microsomal stability, mouse; type: in vitro ADME; conditions: 1 μM
Method in brief: as §1

Media solubility = type: physicochemical; conditions: media used in the cell-based assays, 10% FBS
[4] = 3-day multidose PK in liquid diet; type: in vivo, FVB mice; conditions: 3 days in liquid diet; for Brain and plasma concentrations (C3-day): 40, 80, 130 and 210 mg/kg/day
MDCK-MDR1 cells = assay: Bidirectional MDCK-MDR1 cell permeability; type: in vitro ADME, canine; conditions: for Papp (A−B) / Papp (B−A): 10 μM, pH 7.4; for Efflux ratio: MDCK-MDR1 cells
human plasma = conditions: human, plasma, pH 7.4

In the case of `Cc1ccnc(Nc2nc(-c3ccccc3O)cs2)c1` [IND48], the EC50 [1] is reported as over 10000 nM and the “AUClast values, brain and plasma” value [2] is reported as “lowest AUClast values”.
With `Cc1ccnc(Nc2nc(-c3ccc(O)cc3)cs2)c1` [IND49] the EC50 [1] was over 10000 nM and the “AUClast values, brain and plasma” value [2] was “lowest AUClast values”.
For `Cc1ccnc(Nc2nc(-c3ccncc3)cs2)c1` [IND52], the “% remaining after a 60-min incubation” value (rat liver microsomes) was 8%, the “Solubility FaSSIF” value ([3]; fasted-state simulated intestinal fluid) was 2 µM (≈ 0.537 µg/mL) and the “Solubility pH 2.0” value ([3]; pH 2 (HCl) buffer, room temperature overnight) was 215 μM. For the same molecule, the “Solubility pH 7.4” value ([3]; room temperature overnight) was 1 μM, the “% remaining after a 60-min incubation” value (human liver microsomes) was 30% and the EC50 [1] was 4950 nM. For the same molecule, the “% remaining after a 60-min incubation” value (mouse liver microsomes) was 0%, the “Solubility Media” value (Media solubility) was 76 µM (≈ 20.4 µg/mL) and the “Brain concentration (C3-day)” value ([4]; 40 mg/kg dose) was “no measurable brain concentrations”. For the same molecule, the “Papp (A−B)” value (MDCK-MDR1 cells) was 36.2 ×10⁻⁶ cm/s, the “Papp (B−A)” value (MDCK-MDR1 cells) was 48.7 ×10⁻⁶ cm/s and the Efflux ratio (MDCK-MDR1 cells) was 1.3.
In the case of `Cc1ccnc(Nc2nc(-c3ccc4c(c3)OCCO4)cs2)c1` [IND57], the EC50 [1] is reported as over 10000 nM.
`Cc1ccnc(Nc2nc(-c3cc(-c4ccc(Cl)cc4)no3)cs2)c1` [IND64] showed an EC50 [1] of 850 nM.
Molecule `COc1ccc(-c2csc(Nc3ccc(C)cn3)n2)c(OC)c1` [IND74] has an EC50 [1] of 3130 nM.
With `Cc1ccc(Nc2nc(-c3ccc(-c4ccccn4)s3)cs2)nc1` [IND76] the EC50 [1] was 1230 nM.
For `Cc1ccnc(Nc2nc(-c3ccc(OC(F)(F)F)cc3)cs2)c1` [IND78], the EC50 [1] was over 32000 nM.
With `COc1ccc(-c2csc(Nc3cnccn3)n2)cc1OC` [IND82] the EC50 [1] was 15600 nM.
For `c1ccc2cc(Nc3nc(-c4ccncc4)cs3)ncc2c1` [IND85], the “% remaining after a 60-min incubation” value (rat liver microsomes) was 32%, the “Solubility pH 7.4” value ([3]; room temperature overnight) was under 1 μM and the “% remaining after a 60-min incubation” value (human liver microsomes) was 66%. The EC50 [1] was 310 nM, the “% remaining after a 60-min incubation” value (mouse liver microsomes) was 6% and the “Solubility Media” value (Media solubility) was 116 µM (≈ 35.3 µg/mL). For the same molecule, the “Brain and plasma concentrations (C3-day)” value [4] was at most 1 µM, the “Papp (A−B)” value (MDCK-MDR1 cells) was 3.03 ×10⁻⁶ cm/s and the “Papp (B−A)” value (MDCK-MDR1 cells) was 4.44 ×10⁻⁶ cm/s. It also gave an Efflux ratio (MDCK-MDR1 cells) of 1.5.
`COc1ccc(-c2csc(Nc3cc4ccccc4cn3)n2)cc1` [IND86] showed an EC50 [1] of 340 nM.
In the case of `c1ccc2cc(Nc3nc(-c4cc5ccccc5o4)cs3)ncc2c1` [IND91], the EC50 [1] is reported as 920 nM and the “Brain and plasma concentrations (C3-day)” value [4] is reported as at most 1 µM.
For `CC(=O)CC(c1ccccc1)c1c(O)c2ccccc2oc1=O` (stereo not drawn) [Warfarin], the “Unbound (%)” value (human plasma) was 0.68±0.0023%.
